# From PubChem BioAssay
# TRPC6 inh: mouse TRPC6 channel inhibitors, primary screen, cell-based, HEK293, membrane potential dye; Short transient receptor potential channel 6 (Mus musculus), Q61143; ACh-evoked depolarization; stronger effect = lower value; B-score at 10 µM; actives 1.1% (n = 310,000); AID 2553, 2010;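 active = B-score under library mean minus 3 SD, initial fluorescence not abnormally high, positive integrated signal ratio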;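 note: B-score derived from integrated fluorescence ratio over the kinetic read; more negative B-score means stronger inhibition of depolarization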
# Target sequence (Q61143 whole entry, looked up): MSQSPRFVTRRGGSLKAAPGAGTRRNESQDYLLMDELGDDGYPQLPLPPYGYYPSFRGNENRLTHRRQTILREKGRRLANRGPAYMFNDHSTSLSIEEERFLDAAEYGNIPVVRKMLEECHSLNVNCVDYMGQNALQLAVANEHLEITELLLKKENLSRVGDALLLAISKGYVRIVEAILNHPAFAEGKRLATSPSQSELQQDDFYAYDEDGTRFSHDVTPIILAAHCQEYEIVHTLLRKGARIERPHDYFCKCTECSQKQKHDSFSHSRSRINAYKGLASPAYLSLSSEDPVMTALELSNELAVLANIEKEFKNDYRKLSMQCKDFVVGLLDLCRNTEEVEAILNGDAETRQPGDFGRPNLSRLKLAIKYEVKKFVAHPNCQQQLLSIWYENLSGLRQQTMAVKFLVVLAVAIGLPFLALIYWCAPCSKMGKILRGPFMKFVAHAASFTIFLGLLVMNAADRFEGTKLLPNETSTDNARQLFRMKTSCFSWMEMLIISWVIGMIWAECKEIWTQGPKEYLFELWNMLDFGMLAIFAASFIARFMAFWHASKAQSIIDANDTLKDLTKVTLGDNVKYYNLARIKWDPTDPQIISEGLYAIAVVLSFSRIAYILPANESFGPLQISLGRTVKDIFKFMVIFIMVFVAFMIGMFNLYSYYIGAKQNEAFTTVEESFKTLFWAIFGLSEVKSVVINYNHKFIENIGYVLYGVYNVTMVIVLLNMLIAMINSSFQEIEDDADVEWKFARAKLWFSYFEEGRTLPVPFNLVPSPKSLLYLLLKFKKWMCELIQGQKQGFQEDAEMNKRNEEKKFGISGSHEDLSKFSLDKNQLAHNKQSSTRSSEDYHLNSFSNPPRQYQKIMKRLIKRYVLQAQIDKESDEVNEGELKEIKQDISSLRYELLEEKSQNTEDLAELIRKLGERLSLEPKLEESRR
# TRPC4 PAM: positive allosteric modulators of TRPC4, primary screen, cell-based, mouse TRPC4beta, HEK293 mu-opioid, Fluo-4 calcium; actives 0.42% (n = 310,000); B-score at 10 µM; Short transient receptor potential channel 4 (Mus musculus), Q9QUQ5; AID 2227, 2009; DAMGO EC20, Fluo-4 Ca2+ flux; stronger effect = higher value;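 active = B-score of calcium response area above 5 SD of library B-scores, with initial fluorescence ratio within 5 SD of library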;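 note: B-score of integrated fluorescence ratio over time as area under calcium response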
# TRPC6 act: mouse TRPC6 channel activators, primary screen, cell-based, HEK293, membrane potential dye | Short transient receptor potential channel 6 (Mus musculus), Q61143 | HEK293-TRPC6 membrane potential dye fluorescence; stronger effect = higher value | B-score at 10 µM | actives 0.13% (n = 310,000);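 active = B-score of the integrated fluorescence ratio above library mean plus 3 SD, and starting fluorescence ratio within library mean plus 5 SD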;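 note: higher score means more depolarization so channel activation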
# TRPC4 inh: inhibitors of mouse TRPC4 channel, primary screen, Fluo4 calcium, HEK293 TRPC4beta/mu-opioid cells; Short transient receptor potential channel 4 (Mus musculus), Q9QUQ5; actives 0.39% (n = 300,000); B-score at 10 µM; DAMGO-evoked Fluo4 calcium flux; stronger effect = lower value;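 active = B-score over 3 SD under the library average, no early fluorescence shift, positive overall ratio signal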
#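 Assay system: HEK293 cells with stable TRPC4beta plus mu-opioid receptor expression. Dosing: single dose. Measured by: Fluo4 Ca2+ flux fluorescence. Also added: DAMGO in two steps, submaximal then maximal. Read-out: B score from integrated Fluo4 fluorescence ratio.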
# Yeast superoxide: reduction of superoxide in aged yeast, primary screen, HTS; S. cerevisiae aged cells, superoxide DHE fluorescence; stronger effect = lower value; superoxide response (% of plate mean), % at 10 µM; actives 0.18% (n = 330,000);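 active = superoxide response under a set limit, about three screen SD below normal, cut at about 65% in these data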;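 note: yeast aged for seven days with compound at 30 °C before DHE staining; 100% = average MFI of all compound-treated wells on the plate with controls excluded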
# TRPC4 agonist: activators of mouse TRPC4 channel, primary screen, Fluo4 calcium, HEK293 TRPC4beta/mu-opioid cells; actives 0.49% (n = 310,000); Fluo4 calcium fluorescence; stronger effect = higher value; Short transient receptor potential channel 4 (Mus musculus), Q9QUQ5; B-score at 10 µM;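 active = B-score above 5 SD of library B-scores, and initial fluorescence ratio not above library mean plus 5 SD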;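 note: positive B-score marks a calcium rise read as TRPC4 activation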
#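 system = HEK293 cells stably co-expressing mouse TRPC4beta and mu-opioid receptor | schedule = Fluo4 dye loading 45 min at room temperature, 110 s recording | measure = B-scored integrated calcium fluorescence ratio | signal = Fluo4 calcium-sensitive dye fluorescence, kinetic, 1 Hz baseline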
# TRPC4 spec 2: second selectivity test of TRPC6 inhibitors: effect on mouse TRPC4 | HEK293 TRPC4/MOR, membrane potential dye fluorescence; channel activated by saturating DAMGO dose | shares compounds with TRPC6 inh | AID 2776 | actives 42% (n = 920) | inhibition, % at 10 µM;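 active = compounds whose fluorescence signal differed from control wells by over 3 SD, either direction, in both duplicate plates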
# TRPC4 spec: mouse TRPC4 modulation by TRPC6 hits, confirmation, selectivity assay for TRPC6 inhibitor project, cell-based, HEK293 TRPC4/mu-opioid, membrane potential dye; activity change, negative = inhibition, % at 10 µM; actives 61% (n = 920); AID 2777, 2010; membrane potential fluorescence; shares compounds with TRPC6 inh;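 active = rise or fall in signal beyond 3 SD of buffer-only wells in both replicate plates, either sign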;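 note: integrated kinetic ratio of fluorescence range over baseline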
# HEK293 MPD ctr 2-1: nonspecific membrane potential effects, parental HEK293, confirmation, counter-screen for TRPC6 inhibitor project, cell-based, second counter screen. shares compounds with TRPC6 inh. signal change vs control, % at 10 µM. actives 31% (n = 920). parental HEK293 membrane potential dye fluorescence; maximal acetylcholine challenge after compound addition. AID 2779, 2010;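 active = membrane potential signal moving either way by over 3 SD of the maximum-effect control, in both duplicate plates, meaning non-specific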
# HEK293 MPD ctr-1: membrane potential modulation in parental HEK293, confirmation, counter-screen for TRPC6 inhibitor project, cell-based; parental HEK293 membrane potential dye fluorescence; AID 2780, 2010; actives 60% (n = 920); shares compounds with TRPC6 inh; membrane potential signal change, % at 10 µM;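 active = membrane potential signal shifting up or down by more than 3 SD of buffer-only wells, on both duplicate plates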
# HEK293 MPD ctr-2: parental HEK293 membrane potential modulation, confirmation, counter-screen for TRPC6 modulator project, cell-based | membrane potential dye fluorescence | shares compounds with TRPC6 inh | actives 51% (n = 2,400) | membrane potential signal change, % at 10 µM;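 active = membrane potential signal moves up or down beyond 5 SD from buffer-only wells, on both duplicate plates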
# HEK293 MPD ctr 2-2: second check of TRPC6 modulator effects in parental HEK293 cells | AID 488926 | inhibition, % at 10 µM | actives 14% (n = 2,400) | shares compounds with TRPC6 inh | membrane potential dye fluorescence; after compound, maximal acetylcholine stimulation;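 active = membrane potential signal drops by more than 5 SD from the mean control signal, in both duplicate plates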;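 note: plate controls were acetylcholine ECmax control wells for no effect and buffer only wells for full effect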
# TRPC4 ctr mod: TRPC4 modulation by TRPC6 hit compounds, confirmation, selectivity assay for TRPC6 modulator project, cell-based, HEK293 TRPC4/mu-opioid, membrane potential dye, mouse. actives 69% (n = 2,400). percent change from control (negative = decrease, positive = increase), % at 10 µM. AID 488927, 2010. membrane potential fluorescence. shares compounds with TRPC6 inh;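 active = membrane potential signal moved up or down beyond 5 SD of buffer control wells, in both duplicate plates, actives on both sides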;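 note: plate controls were assay buffer wells for no effect and DAMGO maximal-effect wells for full effect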
# TRPC4/MOR inh 2: second selectivity test of TRPC6 modulators against mouse TRPC4; HEK293 TRPC4/mu-opioid, membrane potential dye fluorescence; stimulated with maximal-effect DAMGO; shares compounds with TRPC6 inh; AID 488928; inhibition, % at 10 µM; actives 55% (n = 2,400);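 active = drop in membrane potential signal beyond 5 SD of the control wells in both duplicate plates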;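 note: TRPC4 counter screen for TRPC6 hits run under conditions tuned for TRPC6 not TRPC4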
# TRPC6 inh conf: mouse TRPC6 channel inhibitors, confirmation, HEK293 cells, membrane potential dye, duplicate; shares compounds with TRPC6 inh; ACh-evoked depolarization; inhibition, % at 10 µM; actives 43% (n = 3,300);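 active = fluorescence ratio falls more than 5 SD below the full-stimulation control mean, in both duplicate runs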;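 note: integrated fluorescence ratio of peak minus minimum over baseline after agonist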
# TRPC6 act conf: mouse TRPC6 channel activators, confirmation, HEK293 cells, membrane potential dye, duplicate. shares compounds with TRPC6 inh. HEK293-TRPC6 membrane potential dye fluorescence, FDSS. activation, % at 10 µM. actives 11% (n = 2,800). AID 488961, 2010;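 active = ratio signal rise beyond 5 SD above unstimulated control wells' mean, seen in both duplicate runs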;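 note: plate controls were buffer EC0 wells for no effect and acetylcholine ECmax response for full effect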
# Active calls of the source: *; i = inactive; · = no result shown. A selection: hits, their analogues and other compounds. The true share with any hit is near 2.3%.
SMILES,TRPC6 inh,TRPC4 PAM,TRPC6 act,TRPC4 inh,Yeast superoxide,TRPC4 agonist,TRPC4 spec 2,TRPC4 spec,HEK293 MPD ctr 2-1,HEK293 MPD ctr-1,HEK293 MPD ctr-2,HEK293 MPD ctr 2-2,TRPC4 ctr mod,TRPC4/MOR inh 2,TRPC6 inh conf,TRPC6 act conf
O=S(=O)(Nc1nc2ccccc2[nH]1)c1ccc(Cl)cc1,-8.7*,i,i,i,94,i,i,i,i,i,·,·,·,·,52%*,i
Cc1ccc(NC(=S)NCC(C)C)cc1,-7.2*,i,i,i,97,i,i,i,i,i,·,·,·,·,i,i
Nc1[nH]nc2nc(NCc3ccccc3)c3c(c12)CCN(Cc1ccccc1)C3,-5.4*,i,i,i,104,i,·,·,·,·,i,i,-16%*,49%*,42%*,i
COC(=O)C1CN(C(=O)COc2cccc(C)c2C)c2ccccc2O1 (stereo not given),-6*,i,i,i,137,i,·,·,·,·,98%*,i,14%*,i,i,i
CC(C)Cc1nnc(NC(=O)c2ccc3c(=O)n4c(nc3c2)CCC4)s1,-7.7*,i,i,i,102,i,i,-15%*,i,-280%*,·,·,·,·,i,i
N=c1c(C(=O)NC2CCCC2)cc2c(=O)n3ccccc3nc2n1Cc1ccccc1,-5.2*,i,i,i,89,i,·,·,·,·,-170%*,i,-34%*,48%*,i,i
CC(C)CN1CCN(Cc2cccc3ncccc23)CC1CCO (stereo not given),i,i,i,i,98,i,·,·,·,·,·,·,·,·,·,·
Cc1c(CCOC(=O)C23CC4CC(CC(C4)C2)C3)sc[n+]1Cc1ccccc1,-7.5*,i,i,i,92,i,i,i,-9.5%*,i,·,·,·,·,88%*,i
CCOC(=O)c1ccc(NC(=S)N2CCSC2c2ccc(OC)cc2)cc1 (stereo not given),i,i,i,i,102,i,·,·,·,·,·,·,·,·,·,·
COc1ccc(N(C)S(=O)(=O)c2cccc(C(=O)NCC(c3ccco3)N3CCCC3)c2)cc1 (stereo not given),i,i,i,i,100,i,·,·,·,·,·,·,·,·,·,·
CCn1c(-c2ccc(N(C)C)cc2)nc2ccccc21,i,i,i,i,89,i,·,·,·,·,·,·,·,·,·,·
Cc1ccc2nc3c(c(N)c2c1)CCN3C,-7.1*,i,i,-7*,111,i,51%*,-27%*,13%*,-460%*,·,·,·,·,58%*,i
O=C(CC(c1ccccc1O)N1CCCCC1)N1CCCCC1 (stereo not given),-9.7*,i,i,i,102,i,i,3.6%*,i,4.8%*,·,·,·,·,63%*,·
COC(=O)C1=C(C)OC(N)=C(C#N)C1c1ccc(OC)c(CSc2ccccn2)c1 (stereo not given),i,i,i,i,99,i,·,·,·,·,·,·,·,·,·,·
Cc1ccc(NC(=O)CSc2nnc(C)n2CC2CCCO2)cc1 (stereo not given),i,i,i,i,99,i,·,·,·,·,·,·,·,·,·,·
CCCc1cc(-c2[nH]ncc2-c2ccc3c(c2)OCCCO3)c(O)cc1O,-8*,i,i,i,109,i,i,i,208%*,i,·,·,·,·,63%*,i
O=C(NCCc1ccccc1)C(=O)NCC1OCCCN1S(=O)(=O)c1cc(F)ccc1F (stereo not given),i,i,i,i,97,i,·,·,·,·,·,·,·,·,·,·
O=c1c2ccccc2nc(SCc2ccc([N+](=O)[O-])cc2)n1CCCO,-5.5*,i,i,-6*,97,i,·,·,·,·,i,i,i,84%*,i,i
